Reference: ChEMBL document CHEMBL3091373, “Phenylspirodrimanes with anti-HIV activity from the sponge-derived fungus Stachybotrys chartarum MXH-X73” (J Nat Prod, 2013)

Key:
HEK-293T = experiment: Cytotoxicity against human 293T cells at 10 uM after 48 hrs; assay type: cell-based
Method in brief: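 293T cells at the anti-HIV assay culture conditions (seeded 6 × 10^4 cells/well the day before), compound in DMSO incubated 48 h without virus; viability read with a cell proliferation assay kit.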

[1] = system: Human immunodeficiency virus 1; experiment: Antiviral activity against wild-type HIV-1 infected in HEK293T cells co-transfected with VSVG protein assessed as time required for 50% failure of viral replication at 10 uM by luciferase reporter gene assay; assay type: functional, HEK-293T
Method in brief: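 Time-of-addition run: HEK 293T cells seeded 6 × 10^4/well, held overnight at 37 °C, then infected with VSVG/HIV-wt pseudoparticles (t = 0 at particle addition). Compounds added at a final 10 μM at 0, 2, 4, 6, 8, 10, 12, 14 or 16 h. Cells lysed 48 h post-infection and luciferase activity measured.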

[2] = system: Human immunodeficiency virus 1; experiment: Antiviral activity against HIV-1 expressing reverse transcriptase L100I/K103N double mutant infected in human 293T cells co-transfected with VSVG protein assessed as inhibition of viral-replication incubated 15 mins prior to viral-infection measured after 48 hrs by luciferase reporter gene assay; assay type: functional, organism-based; settings: Human immunodeficiency virus 1, HEK-293T
Method in brief: (§1)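 VSV-G-pseudotyped single-cycle HIV made by Ca3(PO4)2 co-transfection of 293T cells with env-deficient pNL4-3.luc.R-E- (wild-type or RT mutant) vector; medium changed 16 h post-transfection, supernatant harvested at 48 h, filtered, diluted to 0.2 ng p24/mL. Target 293T cells seeded 6 × 10^4/well the day before; compounds in DMSO added 15 min pre-infection; luciferase of lysates read 48 h post-infection.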

[3] = system: Human immunodeficiency virus 1; experiment: Antiviral activity against HIV-1 expressing reverse transcriptase K103N/P225H double mutant infected in human 293T cells co-transfected with VSVG protein assessed as inhibition of viral-replication incubated 15 mins prior to viral-infection measured after 48 hrs by luciferase reporter gene assay; assay type: functional, organism-based; settings: Human immunodeficiency virus 1, HEK-293T; method in brief: as §1
[4] = system: Human immunodeficiency virus 1; experiment: Antiviral activity against HIV-1 expressing reverse transcriptase K103N mutant infected in human 293T cells co-transfected with VSVG protein assessed as inhibition of viral-replication incubated 15 mins prior to viral-infection measured after 48 hrs by luciferase reporter gene assay; assay type: functional, organism-based; settings: Human immunodeficiency virus 1, HEK-293T; method in brief: as §1
[5] = system: Human immunodeficiency virus 1; experiment: Antiviral activity against HIV-1 expressing reverse transcriptase K103N/G190A double mutant infected in human 293T cells co-transfected with VSVG protein assessed as inhibition of viral-replication incubated 15 mins prior to viral-infection measured after 48 hrs by luciferase reporter gene assay; assay type: functional, organism-based; settings: Human immunodeficiency virus 1, HEK-293T; method in brief: as §1
[6] = system: Human immunodeficiency virus 1; experiment: Antiviral activity against wild-type HIV-1 infected in human 293T cells co-transfected with VSVG protein assessed as inhibition of viral-replication incubated 15 mins prior to viral-infection measured after 48 hrs by luciferase reporter gene assay; assay type: functional, organism-based; settings: Human immunodeficiency virus 1, HEK-293T; method in brief: as §1
[7] = system: Human immunodeficiency virus 1; experiment: Antiviral activity against HIV-1 expressing reverse transcriptase K103N/V108I double mutant infected in human 293T cells co-transfected with VSVG protein assessed as inhibition of viral-replication incubated 15 mins prior to viral-infection measured after 48 hrs by luciferase reporter gene assay; assay type: functional, organism-based; settings: Human immunodeficiency virus 1, HEK-293T; method in brief: as §1
[8] = system: Human immunodeficiency virus 1; experiment: Ratio of EC50 for HIV-1 expressing reverse transcriptase K103N/V108I double mutant to EC50 for wild-type HIV-1; assay type: functional
Method in brief: (§2)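 Fold change, computed as the EC50 against each VSV-G-pseudotyped NNRTI-resistant RT-mutant HIV-1 divided by the EC50 against wild-type pseudovirus. Both EC50s come from the 293T single-cycle luciferase infection assay, with compound added 15 min before infection and read at 48 h.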

[9] = system: Human immunodeficiency virus 1; experiment: Ratio of EC50 for HIV-1 expressing reverse transcriptase K103N/G190A double mutant to EC50 for wild-type HIV-1; assay type: functional; method in brief: as §2
[10] = system: Human immunodeficiency virus 1; experiment: Ratio of EC50 for HIV-1 expressing reverse transcriptase L100I/K103N double mutant to EC50 for wild-type HIV-1; assay type: functional; method in brief: as §2
[11] = system: Human immunodeficiency virus 1; experiment: Ratio of EC50 for HIV-1 expressing reverse transcriptase K103N mutant to EC50 for wild-type HIV-1; assay type: functional; method in brief: as §2
[12] = system: Human immunodeficiency virus 1; experiment: Ratio of EC50 for HIV-1 expressing reverse transcriptase K103N/P225H double mutant to EC50 for wild-type HIV-1; assay type: functional; method in brief: as §2
[13] = target: Human immunodeficiency virus type 1 reverse transcriptase (Human immunodeficiency virus 1) (UniProt Q72547); experiment: (§3) Inhibition of HIV-1 reverse transcriptase after 1 hr by spectrophotometry
Method in brief: (§4)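 RNA-dependent DNA polymerase activity. Started with reverse transcriptase, 1 h at 37 °C. Product captured on streptavidin plate 1 h at 37 °C, TMB 15 min, stopped with H2SO4, OD450. Dose-response EC50.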

[14] = target: Human immunodeficiency virus type 1 reverse transcriptase (Human immunodeficiency virus 1, UniProt Q72547); experiment: as §3; method in brief: as §4

## C[C@@H]1CC[C@H]2C(C)(C)[C@H](O)CC[C@]2(C)[C@@]12Cc1c(O)cc3c(c1O2)CN([C@@H](CCC(=O)O)C(=O)O)C3=O
HEK-293T
  Activity: Non-toxic

## C[C@@H]1CC[C@H]2C(C)(C)[C@H](O)C(O)C[C@]2(C)[C@@]12Cc1c(O)cc(CO)c(C=O)c1O2 (some centres undefined)
HEK-293T
  Activity: Non-toxic

## C[C@@H]1CC[C@H]2C(C)(C)[C@H](O)CC[C@]2(C)[C@@]12Cc1c(O)cc3c(c1O2)CN(CCCCN1Cc2c(cc(O)c4c2O[C@]2(C4)[C@H](C)CC[C@H]4C(C)(C)[C@H](O)CC[C@@]42C)C1=O)C3=O
HEK-293T
  Activity: Non-toxic

## Cc1cn([C@H]2C[C@H](N=[N+]=[N-])[C@@H](CO)O2)c(=O)[nH]c1=O [ZIDOVUDINE]
[1]
  Time: 11.59 h

## C[C@@H]1CC[C@H]2C(C)(C)[C@H](O)CC[C@]2(C)[C@@]12Cc1c(O)cc(CO)c(C=O)c1O2
HEK-293T
  Activity: Non-toxic

## C[C@@H]1CC[C@H]2C(C)(C)[C@H](O)CC[C@]2(C)[C@@]12Cc1c(O)cc3c(c1O2)CN(CCCCCN1Cc2c(cc(O)c4c2O[C@]2(C4)[C@H](C)CC[C@H]4C(C)(C)[C@H](O)CC[C@@]42C)C1=O)C3=O
HEK-293T
  Activity: Non-toxic

## Cc1ccnc2c1NC(=O)c1cccnc1N2C1CC1 [NEVIRAPINE]
[2]
  EC50: 3.3 µM
[3]
  EC50: 23.3 µM
[4]
  EC50: 2.3 µM
[5]
  EC50: 51.9 µM
[6]
  EC50: 0.023 µM
[7]
  EC50: 7.5 µM

## CC(=O)CN1Cc2c(cc(O)c3c2O[C@]2(C3)[C@H](C)CC[C@H]3C(C)(C)[C@H](O)CC[C@@]32C)C1=O
[8]
  Ratio EC50: 1.6
[2]
  EC50: 23.8 µM
[9]
  Ratio EC50: 1.7
[10]
  Ratio EC50: 2.8
[3]
  EC50: 6.2 µM
[11]
  Ratio EC50: 0.8
[1]
  Time: 12.66 h
[12]
  Ratio EC50: 0.7
[4]
  EC50: 7 µM
[5]
  EC50: 14.2 µM
HEK-293T
  Activity: Non-toxic
[6]
  EC50: 8.4 µM
[13]
  inhibition: Dose-dependent effect
[14]
  EC50: 50 µM
[7]
  EC50: 13.3 µM

## C[C@@H]1CC[C@H]2C(C)(C)[C@H](O)CC[C@]2(C)[C@@]12Cc1c(O)cc(CO[C@H]3O[C@H](CO)[C@@H](O)[C@H](O)[C@H]3O)c(C=O)c1O2
HEK-293T
  Activity: Non-toxic

## COC(=O)[C@H](CCC(=O)O)N1Cc2c(cc(O)c3c2O[C@]2(C3)[C@H](C)CC[C@H]3C(C)(C)[C@H](O)CC[C@@]32C)C1=O
HEK-293T
  Activity: Non-toxic

## Cc1cc(O)c2c(c1C=O)O[C@]1(C2)[C@H](C)CC[C@H]2C(C)(C)[C@H](O)CC[C@@]21C
HEK-293T
  Activity: Non-toxic

## COC(=O)CC[C@@H](C(=O)O)N1Cc2c(cc(O)c3c2O[C@]2(C3)[C@H](C)CC[C@H]3C(C)(C)[C@H](O)CC[C@@]32C)C1=O
HEK-293T
  Activity: Non-toxic

## Cc1nnc(C(=O)NC(C)(C)c2nc(C(=O)NCc3ccc(F)cc3)c(O)c(=O)n2C)o1
[1]
  Time: 17.78 h

## C[C@@H]1CC[C@H]2C(C)(C)[C@H](O)[C@H](O)C[C@]2(C)[C@@]12Cc1c(O)cc(CO[C@H]3O[C@H](CO)[C@@H](O)[C@H](O)[C@H]3O)c(C=O)c1O2
HEK-293T
  Activity: Non-toxic

## O=C1Nc2ccc(Cl)cc2[C@@](C#CC2CC2)(C(F)(F)F)O1 [EFAVIRENZ]
[1]
  Time: 13.06 h
